ChEMBL document CHEMBL4145483, “Quinoxaline derivatives as new inhibitors of coxsackievirus B5” (Eur J Med Chem, 2018)
Calls of active or inactive are those of the source. The rule behind the calls is not given here.

Legend:
[1] = Cytotoxicity against MDBK cells assessed as reduction in cell viability after 48 to 96 hrs by MTT assay; format: cell-based, Bos taurus; details: cattle
Method in brief: (§1)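 Cells are grown in medium with serum: MT-4 at 4×10^5 cells/ml in RPMI-1640 with 10% FBS; MDBK at 6×10^5 in MEM-E with 10% horse serum; BHK at 1×10^6 in MEM-E with 10% FBS; Vero-76 at 4×10^5 in D-MEM with 10% FBS. Serial dilutions are added at 37 °C, 5% CO2, and viability is read by MTT after 48–96 h. CC50 comes from linear regression. For MDBK, selectivity index is CC50/BVDV EC50.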

[2] = system: Human orthopneumovirus; experiment: Antiviral activity against Human respiratory syncytial virus A2 ATCC VR 1540 infected in African green monkey Vero 76 cells after 5 days by plaque reduction assay; format: functional, organism-based; details: ATCC VR 1540, Vero 76, 120 h
Method in brief: (§2)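 Plaque reduction in Vero-76 monolayers, with cytotoxicity measured in parallel on the same plate. EC50 is the concentration reducing plaque number by 50%, derived by linear regression. CC50 is the concentration reducing viability of mock-infected Vero-76 cells by 50%, by MTT. Selectivity index is CC50/EC50.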

[3] = system: Mammalian orthoreovirus 1; experiment: Antiviral activity against Reovirus 1 3651 ATCC VR-214 infected in golden hamster BHK21 cells assessed as protection against virus-induced cytopathic effect after 3 to 4 days by MTT assay; format: functional, organism-based; details: Mammalian orthoreovirus 1, 3651 ATCC VR-214, BHK-21
Method in brief: (§3)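 Cytopathic-effect protection assay. MDBK (BVDV) or BHK (Reo-1) cells are infected in the presence of serial compound dilutions. After 3 or 4 days at 37 °C, viability is read by MTT. EC50 is the concentration giving 50% protection from virus-induced cytopathogenicity, derived by linear regression.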

[4] = system: Yellow fever virus; experiment: Antiviral activity against Yellow fever virus 17D infected in golden hamster BHK21 cells assessed as protection against virus-induced cytopathic effect after 3 to 4 days by MTT assay; format: functional, organism-based; details: BHK-21
[5] = system: Vesicular stomatitis Indiana virus; experiment: Antiviral activity against Vesicular stomatitis virus Indiana ATCC VR 1540 infected in African green monkey Vero 76 cells after 3 days by plaque reduction assay; format: functional, organism-based; details: ATCC VR 1540, Vero 76, 72 h
[6] = Cytotoxicity against African green monkey Vero 76 cells assessed as reduction in cell viability after 48 to 96 hrs by MTT assay; format: cell-based; details: chlorocebus sabaeus; method in brief: as §1
[7] = system: Coxsackievirus B5; experiment: Antiviral activity against Coxsackievirus B5 Ohio-1 ATCC VR 29 infected in African green monkey Vero 76 cells after 3 days by plaque reduction assay; format: functional, organism-based; details: Enterovirus B, Ohio-1 ATCC VR 29, Vero 76, 72 h; method in brief: as §2
[8] = system: Human immunodeficiency virus 1; experiment: Antiviral activity against HIV1 3B infected in human MT4 cells assessed as protection against virus-induced cytopathic effect after 3 to 4 days by MTT assay; format: functional, organism-based; details: Human immunodeficiency virus 1, 3B
Method in brief: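 MT-4 cells in exponential growth are acutely infected with HIV-1 at m.o.i. 0.01 and exposed to serial compound dilutions. Viability is read by MTT after 3–4 days at 37 °C. EC50 is the concentration giving 50% protection from virus-induced cytopathogenicity, and CC50 is taken from mock-infected MT-4 cells. Both are fitted by linear regression, and the selectivity index is CC50/EC50.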

[9] = Cytotoxicity against human MT4 cells assessed as reduction in cell viability after 48 to 96 hrs by MTT assay; format: cell-based; method in brief: as §1
[10] = system: Human poliovirus 1 strain Sabin; experiment: Antiviral activity against Poliovirus 1 Sabin ATCC VR 1562 infected in African green monkey Vero 76 cells after 2 days by plaque reduction assay; format: functional, organism-based; details: Enterovirus C, ATCC VR 1562, Vero 76, 48 h
[11] = system: Vaccinia virus; experiment: Antiviral activity against Vaccinia virus Lister ATCC VR 1549 infected in African green monkey Vero 76 cells after 3 days by plaque reduction assay; format: functional, organism-based; details: Orthopoxvirus vaccinia, ATCC VR 1549, Vero 76, 72 h
[12] = system: Bovine viral diarrhea virus 1; experiment: Antiviral activity against BVDV NADL ATCC VR-534 infected in MDBK cells assessed as protection against virus-induced cytopathic effect after 3 to 4 days by MTT assay; format: functional, organism-based, Bovine viral diarrhea virus 1-NADL; details: Bovine viral diarrhea virus isolates and strains, ATCC VR-534, MDBK; method in brief: as §3
[13] = Selectivity index, ratio of CC50 for African green monkey Vero 76 cells to EC50 for Coxsackievirus B5 Ohio-1 ATCC VR-29; format: toxicity; details: read-out: Ratio CC50/EC50; method in brief: as §2
[14] = system: Human alphaherpesvirus 1; experiment: Antiviral activity against HSV1 KOS ATCC VR 1493 infected in African green monkey Vero 76 cells after 3 days by plaque reduction assay; format: functional, organism-based; details: Human alphaherpesvirus 1, KOS ATCC VR1493, Vero 76, 72 h; method in brief: as §2
[15] = Cytotoxicity against golden hamster BHK21 cells assessed as reduction in cell viability after 48 to 96 hrs by MTT assay; format: cell-based, Mesocricetus auratus, BHK-21; method in brief: as §1
[16] = system: Coxsackievirus B5; experiment: Antiviral activity against Coxsackievirus B5 Ohio-1 ATCC VR 29 infected in African green monkey Vero 76 cells assessed as reduction in viral replication at 1 uM measured up to 2 hrs post infection by plaque assay; format: functional, organism-based
Method in brief: (§4)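 Time of addition. Confluent Vero-76 monolayers are infected with CV-B5 at m.o.i. 0.3. Compound at 1 μM is given at −2 to 0 h then removed, at 0 h then removed or kept, or at 2, 4, 6, 8 or 12 h post infection. After 3 days, monolayers are collected and titred by plaque assay, in two independent experiments each done in duplicate.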

[17] = system: Coxsackievirus B5; experiment: Antiviral activity against Coxsackievirus B5 Ohio-1 ATCC VR 29 infected in African green monkey Vero 76 cells assessed as reduction in viral titre at 1 uM preincubated for 2 hrs followed by viral infection and subsequent compound washout at 2 hrs post infection by plaque assay; format: functional, organism-based; method in brief: as §4
[18] = system: Coxsackievirus B5; experiment: Antiviral activity against Coxsackievirus B5 Ohio-1 ATCC VR 29 infected in African green monkey Vero 76 cells assessed as reduction in viral yield after 72 hrs by plaque reduction assay; format: functional, organism-based
[19] = system: Coxsackievirus B5; experiment: Antiviral activity against Coxsackievirus B5 Ohio-1 ATCC VR 29 infected in African green monkey Vero 76 cells assessed as reduction in viral infectivity at 4 to 20 uM after 1 hr by plaque assay; format: functional, organism-based
Method in brief: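 Virucidal test. A CV-B5 suspension (5×10^5 PFU/ml) is incubated with 4 or 20 μM compound, or without, for 1 h at 37 °C. Residual infectivity is then measured by plaque assay on Vero-76 cells.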

[20] = system: Coxsackievirus B5; experiment: Antiviral activity against Coxsackievirus B5 Ohio-1 ATCC VR 29 infected in African green monkey Vero 76 cells assessed as reduction in viral titre at 1 uM treated simultaneously with viral infection by plaque assay; format: functional, organism-based; method in brief: as §4
[21] = system: Coxsackievirus B5; experiment: Antiviral activity against Coxsackievirus B5 Ohio-1 ATCC VR 29 infected in African green monkey Vero 76 cells assessed as reduction in viral titre at 1 uM treated simultaneously with viral infection and subsequent compound washout after 2 hrs by plaque assay; format: functional, organism-based; method in brief: as §4
[22] = system: Coxsackievirus B5; experiment: Antiviral activity against Coxsackievirus B5 Ohio-1 ATCC VR 29 infected in African green monkey Vero 76 cells assessed as reduction in viral replication at 1 uM measured at 4 to 12 hrs post infection by plaque assay; format: functional, organism-based; method in brief: as §4
[23] = system: Coxsackievirus B5; experiment: Antiviral activity against Coxsackievirus B5 Ohio-1 ATCC VR 29 infected in African green monkey Vero 76 cells assessed as reduction in viral titre incubated for 60 mins at 4 degC measured after 24 hrs by plaque assay; format: functional, organism-based
Method in brief: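 Adsorption assay. Vero-76 cells are infected with CV-B5 (m.o.i. 0.1) with or without compound for 60 min at 4 °C. Unbound virus is removed, cells are washed twice with PBS and overlaid with MEM containing 1% methylcellulose. Plaques are counted after 24 h at 37 °C.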

Compound: COc1nc2ccc(CSc3ccc(C(=O)O)cn3)cc2nc1OC
- CC50 [1]: > 100 µM
- EC50 [2]: > 90 µM
- EC50 [3]: > 100 µM
- EC50 [4]: > 100 µM
- EC50 [5]: > 90 µM
- CC50 [6]: 90 µM
- EC50 [7]: 3800 nM
- EC50 [8]: > 100 µM
- CC50 [9]: > 100 µM
- EC50 [10]: > 90 µM
- EC50 [11]: > 90 µM
- EC50 [12]: > 100 µM
- selectivity ratio [13]: 23
- EC50 [14]: > 90 µM
- CC50 [15]: > 100 µM

Compound: CCOC(=O)CC[C@H](NC(=O)c1ccccc1SCc1ccc2nc(OC)c(OC)nc2c1)C(=O)OCC
- CC50 [1]: > 100 µM
- EC50 [2]: > 100 µM
- EC50 [3]: > 100 µM
- EC50 [4]: > 100 µM
- EC50 [5]: > 100 µM
- CC50 [6]: > 100 µM
- EC50 [7]: > 100000 nM
- EC50 [8]: > 60 µM
- CC50 [9]: 60 µM
- EC50 [10]: > 100 µM
- EC50 [11]: > 100 µM
- EC50 [12]: > 100 µM
- EC50 [14]: > 100 µM
- CC50 [15]: > 100 µM

Compound: C[C@@]1(O)[C@H](O)[C@@H](CO)O[C@H]1n1cnc2c(=O)[nH]c(N)nc21 [2'-B-METHYL-GUANOSINE]
- CC50 [1]: > 100 µM
- EC50 [3]: 1.9 µM
- EC50 [4]: 1.9 µM
- EC50 [12]: 1.1 µM
- CC50 [15]: > 100 µM

Compound: Cc1cc(CCCOc2c(C)cc(-c3noc(C(F)(F)F)n3)cc2C)on1 [PLECONARIL]
- CC50 [6]: > 100 µM
- EC50 [7]: 5 nM

Compound: CCOC(=O)c1ccc(SCc2ccc3nc(OC)c(OC)nc3c2)nc1
- CC50 [1]: > 100 µM
- EC50 [2]: > 100 µM
- EC50 [3]: > 100 µM
- EC50 [4]: > 100 µM
- EC50 [5]: > 100 µM
- CC50 [6]: > 100 µM
- EC50 [7]: 300 nM
- EC50 [8]: > 100 µM
- CC50 [9]: > 100 µM
- EC50 [10]: > 100 µM
- EC50 [11]: > 100 µM
- EC50 [12]: > 100 µM
- selectivity ratio [13]: > 333
- EC50 [14]: > 100 µM
- CC50 [15]: > 100 µM

Compound: COc1nc2ccc(CSc3ccc(Cl)c(Cl)c3)cc2nc1OC
- CC50 [1]: > 100 µM
- EC50 [2]: > 75 µM
- EC50 [3]: > 80 µM
- EC50 [4]: > 80 µM
- EC50 [5]: > 75 µM
- CC50 [6]: 75 µM
- EC50 [7]: > 75000 nM
- EC50 [8]: > 48 µM
- CC50 [9]: 48 µM
- EC50 [10]: > 75 µM
- EC50 [11]: > 75 µM
- EC50 [12]: > 100 µM
- EC50 [14]: > 75 µM
- CC50 [15]: 80 µM

Compound: COc1nc2ccc(CSc3ccc(C(=O)O)cc3)cc2nc1OC
- CC50 [1]: > 100 µM
- EC50 [2]: > 65 µM
- EC50 [3]: > 65 µM
- EC50 [4]: > 65 µM
- EC50 [5]: > 65 µM
- CC50 [6]: 65 µM
- EC50 [7]: 60 nM
- EC50 [8]: > 68 µM
- CC50 [9]: 68 µM
- EC50 [10]: > 65 µM
- EC50 [11]: > 65 µM
- EC50 [12]: > 100 µM
- selectivity ratio [13]: 1080
- EC50 [14]: > 65 µM
- CC50 [15]: 65 µM

Compound: CCOC(=O)c1ccc(SCc2ccc3nc(OC)c(OC)nc3c2)cc1
- Activity [16]: Active
- CC50 [1]: > 100 µM
- EC50 [2]: > 100 µM
- EC50 [3]: > 100 µM
- EC50 [4]: > 100 µM
- EC50 [5]: > 100 µM
- Activity [17]: inactive
- CC50 [6]: > 100 µM
- EC50 [7]: 90 nM
- Activity [18]: Dose-dependent effect
- EC50 [8]: > 100 µM
- Activity [19]: inactive
- CC50 [9]: > 100 µM
- Activity [20]: Active
- EC50 [10]: > 100 µM
- Activity [21]: inactive
- EC50 [11]: > 100 µM
- EC50 [12]: > 100 µM
- Activity [22]: inactive
- selectivity ratio [13]: > 1110
- EC50 [14]: > 100 µM
- CC50 [15]: > 100 µM
- Activity [23]: inactive

Compound: COc1nc2ccc(CSc3ccccn3)cc2nc1OC
- CC50 [1]: > 100 µM
- EC50 [2]: > 100 µM
- EC50 [3]: > 100 µM
- EC50 [4]: > 100 µM
- EC50 [5]: > 100 µM
- CC50 [6]: > 100 µM
- EC50 [7]: > 100000 nM
- EC50 [8]: > 28 µM
- CC50 [9]: 28 µM
- EC50 [10]: > 100 µM
- EC50 [11]: > 100 µM
- EC50 [12]: > 100 µM
- EC50 [14]: > 100 µM
- CC50 [15]: > 100 µM
